Key:
[1] = tested on: RPMI 8402; assay: Cytotoxicity against Human lymphoblast (RPMI 8402) cell line; assay type: functional, cell-based
Outline: (§1)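 MTT microtiter tetrazolium assay; human lymphoblast RPMI 8402 and camptothecin-resistant CPT-K5 grown in suspension at 37 °C, 5% CO2, RPMI medium with 10% heat-inactivated FBS, 2 mM L-glutamine, penicillin 100 U/mL, streptomycin 0.1 mg/mL. Continuous exposure to varying drug concentrations; MTT read at end of day 4; IC50 calculated.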

[2] = tested on: DNA topoisomerase 1 (Bos taurus); assay: The compound was tested for topoisomerase-1 mediated DNA cleavage, activity is expressed as REC(relative effective concentration) i.e., concentration relative to Hoechst 33342.
[3] = tested on: RPMI 8402; assay: Cytotoxicity against Camptothecin-resistant (CPT -K5) cell line; assay type: functional, cell-based; settings: Homo sapiens
Outline: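 MTT tetrazolium assay in 96-well plates on CPT-K5, a camptothecin-resistant variant of human lymphoblast RPMI 8402, grown in suspension at 37 °C, 5% CO2 in RPMI medium with 10% heat-inactivated FBS, 2 mM L-glutamine, penicillin and streptomycin. Cells were exposed continuously to varying drug concentrations, with MTT read at the end of day 4. IC50 was calculated.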

[4] = tested on: KB 3-1; assay: Cytotoxicity against human epidermoid carcinoma (KB3-1) cell line; assay type: functional, cell-based
Outline: (§2)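 KB3-1 epidermoid carcinoma cells and KBV-1, their vinblastine-selected MDR1-overexpressing variant, were grown as monolayers in 5% CO2 in Dulbecco's medium with 10% heat-inactivated FBS. Viability was measured by MTT tetrazolium microtiter assay after 4 days of continuous exposure to varying drug concentrations, and IC50 was calculated.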

[5] = tested on: KB; assay: Cytotoxicity against human epidermoid carcinoma vinblastine-selected multidrug-resistant (KBV-1) cell line; assay type: functional, cell-based; outline: as §2
[6] = tested on: KB 3-1; assay: Cytotoxicity against human epidermoid carcinoma (KB3-1) cell line.; assay type: functional, cell-based
Outline: (§3)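 Human epidermoid carcinoma KB3-1 and vinblastine-selected MDR1-overexpressing KBV-1 grown as monolayers in 5% CO2, Dulbecco's medium with 10% heat-inactivated FBS. Cytotoxicity by MTT microtiter tetrazolium assay after continuous exposure to varying drug concentrations for 4 days; IC50 calculated.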

[7] = tested on: KB; assay: Cytotoxicity against human epidermoid carcinoma vinblastine-selected multidrug-resistant (KBV-1) cell line.; assay type: functional, cell-based; outline: as §3
[8] = tested on: RPMI 8402; assay: Cytotoxicity against Camptothecin-resistant (CPT -K5) cell line.; assay type: functional, cell-based; settings: Homo sapiens; outline: as §1

N#Cc1ccc2[nH]c(-c3ccc4[nH]cnc4c3)nc2c1
IC50 [1]: > 25000 nM
Relative concentration [2]: 1000

CCOc1ccc(-c2nc3cc(-c4nc5cc(N6CCN(C)CC6)ccc5[nH]4)ccc3[nH]2)cc1
IC50 [3]: 900 nM
IC50 [4]: 10 nM
IC50 [5]: 1200 nM
IC50 [1]: 30 nM

c1ccc(-c2ccc3[nH]c(-c4ccc5[nH]c(-c6ccc7[nH]cnc7c6)nc5c4)nc3c2)cc1
IC50 [6]: 580 nM
IC50 [1]: 90 nM
IC50 [7]: 350 nM
IC50 [8]: 0.58 µM
Relative concentration [2]: 2

COc1ccc(-c2nc3cc(-c4nc5cc(-c6nc7cc(C#N)ccc7[nH]6)ccc5[nH]4)ccc3[nH]2)cc1
IC50 [1]: > 20000 nM
Relative concentration [2]: 1000

N#Cc1ccc2[nH]c(-c3ccc4[nH]c(-c5ccc6[nH]cnc6c5)nc4c3)nc2c1
IC50 [1]: > 25000 nM
IC50 [8]: > 25 µM
Relative concentration [2]: 1

c1ccc2[nH]c(-c3ccc4[nH]c(-c5ccc6[nH]cnc6c5)nc4c3)nc2c1
IC50 [1]: 14000 nM
IC50 [8]: 28 µM
Relative concentration [2]: 1.1

c1cc(-c2ccc3[nH]c(-c4ccc5[nH]c(-c6ccc7[nH]cnc7c6)nc5c4)nc3c2)ccn1
IC50 [6]: 20 nM
IC50 [1]: 35 nM
IC50 [7]: 10 nM
IC50 [8]: 2.5 µM
Relative concentration [2]: 2

c1cncc(-c2ccc3[nH]c(-c4ccc5[nH]c(-c6ccc7[nH]cnc7c6)nc5c4)nc3c2)c1
IC50 [6]: 20 nM
IC50 [1]: 35 nM
IC50 [7]: 20 nM
IC50 [8]: 2.5 µM
Relative concentration [2]: 2

COc1ccc(-c2nc3cc(-c4nc5cc(C#N)ccc5[nH]4)ccc3[nH]2)cc1
IC50 [1]: 27000 nM
Relative concentration [2]: 3.3

c1ccc(-c2ccc3[nH]c(-c4ccc5[nH]c(-c6ccc7[nH]cnc7c6)nc5c4)nc3c2)nc1
IC50 [6]: 50 nM
IC50 [1]: 160 nM
IC50 [7]: 90 nM
IC50 [8]: 5.8 µM
Relative concentration [2]: 3.3

CCCc1ccc2[nH]c(-c3ccc4[nH]c(-c5ccc6[nH]cnc6c5)nc4c3)nc2c1
IC50 [1]: 7600 nM
IC50 [8]: 20 µM
Relative concentration [2]: 100

Source: ChEMBL document CHEMBL1128728, “Synthesis and evaluation of terbenzimidazoles as topoisomerase I inhibitors” (J Med Chem, 1995)
